Measured values: ChEMBL document CHEMBL1139850, “Hypoxia-selective antitumor agents: norsesterterpene peroxides from the marine sponge Diacarnus levii preferentially suppress the growth of tumor cells under hypoxic conditions” (J Nat Prod, 2007)
pIC50: −log10 of the molar value. Calls of active or inactive are those of the source. The calls are words filed in the database; no cut-off is given here.

How the values were obtained:
MDA-MB-231 [1] = assay: Antiproliferative activity against human MDA-MB-231 cells under normoxic condition; type: functional, cell-based
Summary of the method: (§1)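 Human prostate (DU145, PC-3) and breast (MCF-7, MDA-MB-231, T47D) carcinoma cells were grown in DMEM/F12 with 10% FCS and Pen/Strep. They were seeded at 30,000 cells/well and left overnight. Compound was added with DMSO up to 0.6% final, and plates went 48 h at 37 °C, hypoxic (1% O2:5% CO2:94% N2) or normoxic (5% CO2:95% air). Read-out was neutral red, A540 corrected at 630 nm, in quadruplicate.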

PC-3 [2] = assay: Antiproliferative activity against human PC3 cells under hypoxic condition; type: functional, cell-based; summary of the method: as §1
MDA-MB-231 [3] = assay: Antiproliferative activity against human MDA-MB-231 cells under hypoxic condition; type: functional, cell-based; summary of the method: as §1
DU-145 [4] = assay: Antiproliferative activity against human DU145 cells under normoxic condition; type: functional, cell-based; summary of the method: as §1
MCF7 [5] = assay: Antiproliferative activity against human MCF7 cells under hypoxic condition; type: functional, cell-based; summary of the method: as §1
PC-3 [6] = assay: Antiproliferative activity against human PC3 cells under normoxic condition; type: functional, cell-based; summary of the method: as §1
MCF7 [7] = assay: Antiproliferative activity against human MCF7 cells under normoxic condition; type: functional, cell-based; summary of the method: as §1
T47D [8] = assay: Antiproliferative activity against human T47D cells under hypoxic condition; type: functional, cell-based; summary of the method: as §1
T47D [9] = assay: Antiproliferative activity against T47D cells at 12. 7 uM; type: functional, Homo sapiens
DU-145 [10] = assay: Antiproliferative activity against human DU145 cells under hypoxic condition; type: functional, cell-based; summary of the method: as §1
Homo sapiens [11] = species on record: Homo sapiens; assay: Inhibition of hypoxia-induced HIF1 activation at 12. 7 uM
Summary of the method: (§2)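 HIF-1 activity was read in transfected cells by a luciferase reporter after a 16 h compound exposure under hypoxia (1% O2:5% CO2:94% N2). Normoxic (5% CO2:95% air) and hypoxia-mimetic (10 µM 1,10-phenanthroline) conditions were run alongside.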

T47D [12] = assay: Antiproliferative activity against human T47D cells under normoxic condition; type: functional, cell-based; summary of the method: as §1
T47D [13] = assay: Antiproliferative activity against T47D cells after 16 hrs at 12. 7 uM; type: functional, Homo sapiens
T47D [14] = assay: Antiproliferative activity against T47D cells at 1.27 uM; type: functional, cell-based; settings: Homo sapiens
Homo sapiens [15] = species on record: Homo sapiens; assay: Inhibition of hypoxia induced HIF-1 activation at 1.27 uM; summary of the method: as §2
MDA-MB-231 [16] = assay: Antiproliferative activity against human MDA-MB-231 cells at 0.3 uM; type: functional, cell-based; summary of the method: as §1

In the case of C=C1CCCC(C)(C)C1CCC(C)CCC[C@@]1(C)CC[C@H]([C@H](C)C(=O)OC)OO1 (relative stereo) [DIACARNOXIDE A], the pIC50 (MDA-MB-231 [1]) was 4.75, the pIC50 (PC-3 [2]) was less than 4.52 and the pIC50 (MDA-MB-231 [3]) was 4.75. For the same compound, the pIC50 (DU-145 [4]) was less than 4.52, the pIC50 (MCF7 [5]) was less than 4.52 and the pIC50 (PC-3 [6]) was less than 4.52. The pIC50 (MCF7 [7]) was less than 4.52, the pIC50 (T47D [8]) was 4.57 and the Activity (T47D [9]) was “<=30%”. The pIC50 (DU-145 [10]) was less than 4.52, the inhibition (Homo sapiens [11]) was less than 30% and the pIC50 (T47D [12]) was 4.83.
Compound C=C1CCCC(C)(C)C1CCC(C)CCC[C@@]1(C)CC[C@H]([C@H](C)C(=O)O)OO1 (relative stereo) [DIACARNOXIDE B] has a pIC50 (MDA-MB-231 [1]) of 4.88, a pIC50 (PC-3 [2]) of 4.89 and a pIC50 (MDA-MB-231 [3]) of 5.25. The pIC50 (DU-145 [4]) was 5.18, the pIC50 (MCF7 [5]) was 5.18 and the Activity (T47D [13]) was 97%. For the same compound, the pIC50 (PC-3 [6]) was 4.78, the pIC50 (MCF7 [7]) was 4.86 and the Activity (T47D [14]) was “inactive”. The pIC50 (T47D [8]) was 5.22, the Activity (Homo sapiens [15]) was “inactive” and the Activity (MDA-MB-231 [16]) was “Active”. The pIC50 (DU-145 [10]) was 5.28, the inhibition (Homo sapiens [11]) was 95% and the pIC50 (T47D [12]) was 5.25.
In the case of COC(=O)[C@@H](C)[C@H]1CC[C@](C)(CCCC(C)CCC2=C(C)CCCC2(C)C)OO1 (relative stereo) [DIACARNOXIDE C], the Activity (T47D [9]) was “<=30%” and the inhibition (Homo sapiens [11]) was less than 30%.
For COC(=O)[C@@H](C)[C@H]1CC[C@](C)(CCC/C(C)=C/CC2C(C)=CCCC2(C)C)OO1 (relative stereo) [DIACARNOXIDE D], the Activity (T47D [9]) was “<=30%” and the inhibition (Homo sapiens [11]) was less than 30%.
